Redox H2O2 prof: compounds producing H2O2 with reducing agent – biochemical, NIH compound library profiling, artefact control for MLSCN library redox annotation, primary screen; DTT-dependent redox cycling H2O2, phenol red/HRP absorbance; 100% = 100 µM peroxide control, 0% = buffer; activation, % at 10 µM; actives 0.03% (n = 200,000); AID 878;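 active means activation of at least 50% relative to the plate's high and low controls in the primary single-dose screen; inactive means activation below 50%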;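 further: compound incubated with DTT at 0.8 mM final as the reducing agent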
Dynein transport: dynein cargo transport inhibition; z-score, hits read low; actives 0.47% (n = 220,000); AID 1381; 3617.4 mouse cells, GR-EGFP nuclear translocation imaging; test concentration mostly 20 µM; stimulated with dexamethasone, 1 µM; stronger effect = lower value;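 active means plate z-score of nuclear minus cytoplasmic receptor signal below a set negative limit, without overly bright fluorescence or cell loss, cut at about -3.5 in these data, passing the limit was not always enough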;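 further: z-score of nuclear minus cytoplasmic ring GR-EGFP intensity difference per well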
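Schedule: 48 h induction, then 1 h compound, then 30 min agonist, 37 °C. Buffer or medium: tetracycline-free induction medium containing charcoal-stripped FBS. Reagent: 1.0 µM final dexamethasone stimulus. Evaluation: nuclear versus cytoplasmic GR-EGFP signal, averaged per well. Signal: high-content fluorescence imaging after fixation.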
ROMK mod: modulates human ROMK potassium channel activity; P48048; Tet-inducible ROMK, thallium flux fluorescence; actives lie on both sides; B-score at 10 µM; actives 2% (n = 130,000); AID 1918;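 active means signal ratio slope over the read window, or its plate-corrected B-score, at least 3 SD from the plate mean, either direction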;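 further: B-score of the F/F0 ratio slope over 7 to 12 s after thallium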
Cl transport mod: KCC2 (human) Cl- transport modulation; Q9H2X9; KCC2 cells, thallium flux FluoZin-2 fluorescence; B-score of Tl+ flux slope (higher = more flux/activation; lower = inhibition) at 10 µM; actives 2.2% (n = 190,000); AID 1456;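 active means thallium flux slope and its plate-corrected score both differing from the plate sample mean at a set confidence after two filtering rounds, in either direction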;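 further: slope of fluorescence scaled to starting intensity during 10 to 20 s after thallium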
Autophagy HCS: modulators of autophagy | MEF GFP-LC3 puncta imaging; test concentration mostly 10 µM | calls only at 10 µM (by protocol) | actives 0.98% (n = 190,000);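 active means percentage of spot-positive cells more than 3 SD above its plate mean, without a fluorescence outlier flag or 80% toxicity; inconclusive means no clear call, values can overlap the other calls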
KCC2 sec1: confirmation of human KCC2 transport modulators. shares compounds with Cl transport mod. HEK293-KCC2, thallium flux, FluoZin2 fluorescence; stronger effect = higher value. normalised thallium flux (F/F0 slope) at 10 µM. actives 15% (n = 3,700). AID 1713;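 active means thallium flux slope above the same plate's solvent-only control mean plus 3 SD; inconclusive means the two replicate wells disagree; inactive means no significant difference from solvent-only control wells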
KCC2 bumet counter: thallium flux despite bumetanide block in KCC2 cells, secondary assay 3. normalized thallium flux at 10 µM. actives 49% (n = 3,700). HEK293-KCC2 + bumetanide/ouabain, thallium flux FluoZin2; stronger effect = higher value. shares compounds with Cl transport mod;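 active means thallium entry rate above the same plate's blocked-transporter control wells by more than 3 SD; inconclusive means the two repeat wells disagree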;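 further: raw slope of fluorescence over initial fluorescence between 10 and 20 s after thallium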
KCC2 sec2: KCC2 (human) modulation, second secondary assay | shares compounds with Cl transport mod | HEK293-KCC2, thallium flux FluoZin2 fluorescence; actives lie on both sides; F/F0 rise rate, 10–20 s post-thallium | normalized thallium flux at 10 µM | actives 23% (n = 3,700);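 active means thallium flux slope more than 3 SD above or below the plate's solvent-only control mean, mostly below; inconclusive means the two repeat wells disagreed; inactive means no significant shift from solvent-only controls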
HEK counter1: parental HEK flux effect, counter-screen | HEK293 parental cells, thallium flux FluoZin2, ouabain; baseline-ratio fluorescence slope, 10–20 s after thallium | actives 46% (n = 3,700) | thallium flux rate (normalised fluorescence) at 10 µM | shares compounds with Cl transport mod;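 active means thallium flux rate significantly above the same plate's solvent-only control wells, beyond their mean plus 3 SD; inconclusive means the two replicate wells gave conflicting results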
KCC2 ouabain: confirmation of human KCC2 modulators with ouabain. shares compounds with Cl transport mod. HEK293-KCC2, thallium flux FluoZin2 fluorescence; bidirectional: low = inhibitor, high = activator. raw Tl+ flux slope (below DMSO = inhibition, above = activation) at 10 µM. actives 48% (n = 3,700);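 active means thallium flux slope beyond 3 SD from same-plate DMSO control mean in most replicates, usually higher, sometimes lower; inconclusive means repeat tests gave conflicting results; inactive means no significant difference from controls in most replicates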;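 further: slope of initial-normalized fluorescence between seconds 10 and 20 after thallium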
HEK counter2: parental HEK flux effect, counter-screen 2. actives 33% (n = 3,700). HEK293 parental, thallium flux FluoZin-2 fluorescence slope. shares compounds with Cl transport mod. AID 1718. thallium flux slope at 10 µM;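 active means thallium flux slope above the same plate's solvent-control mean plus 3 SD in both duplicate wells; inconclusive means duplicate wells that disagreed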;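 further: run without ouabain in cells lacking the KCC2 cotransporter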
A number is an active result; i = inactive; ? = inconclusive; nt = not tested or not shown. The list is not random: actives were taken first. Their share in the collection is about 4.1%.

SMILES | Redox H2O2 prof | Dynein transport | ROMK mod | Cl transport mod | Autophagy HCS | KCC2 sec1 | KCC2 bumet counter | KCC2 sec2 | HEK counter1 | KCC2 ouabain | HEK counter2
Cc1ccc(/C=c2\s/c(=C(/C#N)C(=O)N3CCCC3)n(Cc3ccco3)c2=O)s1 | i | i | nt | 8.2 | i | i | i | 0.025 | i | i | i
O=C(NC(=S)Nc1ccccc1N1CCCCC1)c1cccs1 | i | i | i | 18.3 | i | ? | 0.0353 | i | 0.0509 | 0.0425 | 0.0158
Nc1cc(C(F)(F)F)ccc1-n1cccc1 | i | i | nt | i | i | nt | nt | nt | nt | nt | nt
COc1cccc(NC(=O)COC(=O)c2nc3nccc(C)n3n2)c1 | i | i | nt | -5.45 | i | i | i | i | ? | i | i
COc1ccc(CC(=O)Nc2ccc(S(=O)(=O)Nc3nc(C)cc(C)n3)cc2)cc1 | i | i | i | -5.89 | i | i | 0.009 | i | i | i | i
C=CCNC(=O)C1CCN(c2c([N+](=O)[O-])cc(C(F)(F)F)cc2[N+](=O)[O-])CC1 | i | i | nt | nt | i | i | i | i | i | i | ?
C/C(CC(=O)NC12CC3CC(CC(C3)C1)C2)=N\NC(=O)c1ccc(C)cc1 | i | i | i | i | i | nt | nt | nt | nt | nt | nt
O=C(O)Cc1ccc(S(=O)(=O)Nc2ccccc2C(=O)O)cc1 | i | i | i | i | i | nt | nt | nt | nt | nt | nt
O=C(NC(=S)N1CCN(C/C=C/c2ccccc2)CC1)c1ccc(F)cc1 | nt | i | nt | 151 | nt | 0.0099 | 0.13 | 0.11 | 0.11 | 0.12 | 0.11
CCn1c(SCC(=O)Nc2nc3ccccc3s2)nc2c(c1=O)SC(C)C2 (stereo unspecified) | i | i | nt | -4.1 | i | i | i | i | 0.0057 | 0.02 | i
CCN(Cc1ccccc1)S(=O)(=O)c1ccc(C(=O)Nc2nnc(C3CC3)o2)cc1 | i | i | nt | 3.62 | i | i | 0.019 | i | ? | ? | i
COc1ccc(OC)c(/C(C)=N/Nc2ccc(C(=O)O)cc2)c1 | i | i | i | i | i | nt | nt | nt | nt | nt | nt
CCCC(=O)Nc1cccc(-c2nc3cc(C)c(C)cc3o2)c1 | i | i | i | nt | i | i | i | i | i | i | i
CN(C)c1nc(/C=C(\C#N)C(N)=O)c(Cl)n1-c1ccc(F)cc1 | i | i | i | i | i | nt | nt | nt | nt | nt | nt
O=C(COc1ccc(F)cc1)N(c1ccccn1)C1CCCCC1 | i | i | i | i | i | nt | nt | nt | nt | nt | nt
S=C(Nc1ccccc1)Nc1cccc(Cl)c1Cl | i | i | i | 17 | i | i | 0.016 | i | 0.012 | ? | 0.014
CCCCN(CC)c1nc(N)c2c(N)nc(OCC)cc2c1C#N | i | i | i | nt | i | nt | nt | nt | nt | nt | nt
O=C(O)c1sccc1SCc1ccc(Cl)cc1Cl | i | i | nt | nt | i | i | i | 0.0217 | 0.00554 | 0.011 | i
CC(C)(C)C(=O)NC(=S)N1CCc2ccccc21 | i | i | nt | 22.3 | i | 0.0236 | 0.102 | 0.052 | ? | 0.0657 | 0.0369
C=CCN(c1cccc(C(F)(F)F)c1)S(=O)(=O)c1cccc(C(=O)OCC(=O)NCCC)c1 | i | i | nt | -4.2 | i | ? | i | 0.024 | 0.0059 | 0.014 | ?
N#Cc1ccc(COC(=O)c2ccccn2)cc1 | i | i | i | i | i | nt | nt | nt | nt | nt | nt
COc1ccccc1-c1ccc(=O)n(CC(=O)NCc2ccc3c(c2)OCO3)n1 | i | i | nt | -3.7 | i | i | 0.0092 | i | ? | 0.016 | i
O=C(CSc1nnc(CNc2ccc(F)cc2)o1)c1ccccc1 | i | i | i | -3.8 | i | i | i | i | i | i | i
O=C(Nc1nc2ccccc2[nH]1)c1cccc([N+](=O)[O-])c1 | i | i | i | nt | i | nt | nt | nt | nt | nt | nt
S=c1[nH]nc(-c2cc(-c3ccccc3)n[nH]2)n1/N=C/c1ccc(Cl)c(Cl)c1 | nt | i | i | i | nt | nt | nt | nt | nt | nt | nt
SMILES | Redox H2O2 prof | Dynein transport | ROMK mod | Cl transport mod | Autophagy HCS | KCC2 sec1 | KCC2 bumet counter | KCC2 sec2 | HEK counter1 | KCC2 ouabain | HEK counter2
O=C(O)c1cn(Cc2ccccn2)c(=O)c2ccccc12 | i | i | i | i | i | nt | nt | nt | nt | nt | nt
C/C(=C\C(=O)c1ccc(Cl)s1)N(C)C | i | i | i | 3.8 | i | i | 0.014 | i | ? | ? | i
CCCCCC(=O)Cc1cc(O)cc2c1C(=O)Oc1cc(O)c(C(=O)O)c(CCCCC)c1O2 | nt | i | nt | -1.6 | nt | ? | i | 0.026 | i | ? | i
COc1ccc(OCC(=O)N/N=C(\C)c2cccs2)cc1 | nt | i | nt | i | nt | nt | nt | nt | nt | nt | nt
CC(C)(C)NC(=O)NCC1CCCC1NC(=O)NC(C)(C)C (stereo unspecified) | nt | i | nt | i | nt | nt | nt | nt | nt | nt | nt
CCn1c(=O)c2ccccc2n2c(SCC(=O)N3CCc4ccccc4C3)nnc12 | i | i | nt | nt | i | nt | nt | nt | nt | nt | nt
CCOC(=O)c1cc(C(=O)OCC)c(=O)[nH]c1N1CCCC1 | i | i | i | i | i | nt | nt | nt | nt | nt | nt
Cc1cccc(C)c1-n1cccc1/C=C1\SC(=S)N(c2cccc(C(=O)O)c2)C1=O | i | i | i | -4.47 | i | i | i | i | 0.00545 | 0.0148 | 0.00829
Nn1c(Cc2cccc3ccccc23)nnc1SCC(=O)NC1CCS(=O)(=O)C1 (stereo unspecified) | i | i | nt | 5.75 | i | i | i | i | i | i | i
O=C1NC(=S)N(C(=O)c2ccc(F)cc2)/C1=C/c1ccccc1 | i | i | i | 26 | i | 0.021 | 0.082 | ? | 0.078 | 0.056 | 0.032
CCCn1c(O)c(N=Nc2ccc3ccccc3n2)c2ccccc21 | i | i | i | -4.99 | i | i | 0.0106 | i | 0.00869 | i | i
O=C(NC(CC(=O)N1CCN(c2ccc([N+](=O)[O-])cc2)CC1)c1ccccc1)c1ccccc1Cl (stereo unspecified) | i | i | i | i | i | nt | nt | nt | nt | nt | nt
COC(=O)c1ccc(-c2ccc(/C=N/NC(=O)Cc3nnc(N)s3)o2)cc1 | nt | i | i | i | nt | nt | nt | nt | nt | nt | nt
